Bioassay records (PubChem)
The list is not random: actives were taken first. Their share in the collection is about 2.6%.
SENP8 block-1 = blocks the human protease SENP8; AID 2540; 1.2% of 330,000 active; purified SENP8, Z-RLRGG-aminoluciferin cleavage, luminescence; inhibition, % at 10 µM; Q96LD8; in the data active means inhibition above about 50%
Target sequence (Q96LD8 whole entry, looked up): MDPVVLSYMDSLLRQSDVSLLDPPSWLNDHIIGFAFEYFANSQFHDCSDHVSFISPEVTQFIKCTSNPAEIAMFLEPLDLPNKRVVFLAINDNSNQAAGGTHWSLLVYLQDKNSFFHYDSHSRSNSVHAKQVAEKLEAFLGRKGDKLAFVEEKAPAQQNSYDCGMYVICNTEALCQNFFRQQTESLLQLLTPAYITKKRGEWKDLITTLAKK
SENP1 inh = blocks the human SENP1 SUMO protease catalytic domain; Q9P0U3; recombinant SENP1 catalytic domain, CyPet-SUMO1-YPet FRET cleavage; inhibition, % at 10 µM; 0.21% of 360,000 active;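 active means inhibition at least 30% at 10 µM, raw YFP signal under a set limit, fluorescence ratio 0.5 to 1.5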
Target sequence (Q9P0U3 419-644 limits assumed): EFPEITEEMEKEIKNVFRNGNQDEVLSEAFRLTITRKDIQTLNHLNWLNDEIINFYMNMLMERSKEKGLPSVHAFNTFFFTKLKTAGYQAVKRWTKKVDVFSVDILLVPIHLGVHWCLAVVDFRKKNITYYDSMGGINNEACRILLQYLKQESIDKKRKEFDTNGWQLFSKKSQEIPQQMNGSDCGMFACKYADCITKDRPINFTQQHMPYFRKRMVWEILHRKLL
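Test system: hSENP1 catalytic domain, recombinant; Amount: 20 pM final SENP1 enzyme; Medium: Tris pH 8 buffer plus EDTA, NaCl, BME, BSA, NP40, catalase; Schedule: 50 min enzyme reaction, room temperature, light-protected; Technique: FRET fluorescence in CFP and YFP emission channels; Controls: no-enzyme wells low, DMSO-plus-enzyme wells high control.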
Platelet DG rel = platelet dense granule release activity; AID 1663; human platelet-rich plasma, SFLLRN dense granule ATP release, luminescence; inhibition, %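 (compounds screened at 7.5 µM in platelet-rich plasma)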; 0.22% of 300,000 active;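 active means mean replicate score, as percent of positive control, at or above 50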
SENP6 inh = inhibitors of human SENP6 protease. Recombinant SENP6 catalytic domain, aminoluciferin luminescence. inhibition, % at 10 µM. 1.8% of 330,000 active. AID 2599;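 active means inhibition above about 50% at the single tested dose, limit read from the data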
SENP7 block = inhibitors of human SENP7 protease. Q9BQF6. inhibition, % at 5 µM. 1.5% of 330,000 active. recombinant SENP7, Z-RLRGG-aminoluciferin luminescence, 40 min;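 active means inhibition above about 50% at the single test dose, limit read from the data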
SENP8 block-2 = inhibitors of human SENP8 protease. Q96LD8. recombinant SENP8, Nedd8 substrate fluorescence. inhibition, % at 20 µM. 0.64% of 360,000 active. AID 602440; in the data active means inhibition mostly above about 40%, no sharp cut-off; inactive means mostly below about 27%
Of the large screens only hits and unclear results are named; the others gave an inactive call.

CCc1ccc(C(=O)COC(=O)c2nn(C)c(=O)c3ccccc23)cc1	none
O=C(O)C(Cc1ccccc1)N1C(=O)/C(=C/c2cccs2)SC1=S (centres undefined)	SENP8 block-2 41.1 (no result: Platelet DG rel)
Cc1ccc(C(=O)Nc2nnc(-c3ccco3)o2)cc1	none
Cc1ccc(CN2CCN(/N=C\C(Br)=C\c3ccccc3)CC2)cc1	none
CCOC(=O)CC(=O)CSc1ncnc2c1nnn2-c1ccc(F)cc1	none
CC(C)C[C@H](NC(=O)[C@@H](O)[C@H](N)Cc1ccccc1)C(=O)O	none (no result: SENP1 inh, SENP8 block-2)
CC(=O)Nc1ccc(NS(=O)(=O)c2ccccc2)c2ccccc12	none
O=C(Nc1cccc(F)c1)c1ccc2c(c1)OCO2	SENP8 block-1 71.0, SENP6 inh 85.8, SENP7 block 90.3
O=C(N/N=C/c1ccc(O)c2ncccc12)c1cccc(Br)c1	SENP1 inh 51.9
Cc1cccc(NC2=C/C(=N/S(=O)(=O)c3cccs3)c3ccccc3C2=O)c1	SENP8 block-2 103.0 (no result: SENP8 block-1, Platelet DG rel, SENP6 inh, SENP7 block)
O=S(=O)(Nc1ccc(O)c2ccccc12)c1ccc(Br)cc1	SENP6 inh 61.9 (no result: SENP1 inh, SENP8 block-2)
CCc1ccc(/C=N/Nc2ncnc3nc[nH]c23)cc1	none
O=C(Nc1cccc(Cl)c1)Nc1cccc(C(=O)O)c1	SENP8 block-1 87.3, SENP6 inh 95.7, SENP7 block 93.0
CCC(=O)OCC(=O)Nc1cc([N+](=O)[O-])ccc1OC	none
CNC(=O)/C(C#N)=C/c1ccc(-c2nc3ccccc3s2)o1	Platelet DG rel inconclusive, SENP7 block 64.4
COc1ccc(/C(C#N)=C/c2ccccn2)cc1	SENP8 block-1 53.8, SENP6 inh 63.8
COc1ccc(CCNC(=O)C2CC(c3ccccc3C(F)(F)F)=NO2)cc1 (centres undefined)	none
Cc1ccc(NC(=O)Cn2nc(C(=O)Nc3ccc(C)cc3)ccc2=O)cc1	none
CCc1ccc(N=Nc2ccc(O)c3[nH]cnc23)cc1	SENP1 inh 75.5 (no result: Platelet DG rel)
O=C(Oc1ccccc1)c1ccccc1	none (no result: SENP8 block-1, Platelet DG rel, SENP6 inh, SENP7 block)
CC1=NN(c2ccccc2)C(=O)/C1=C\c1cn(-c2ccccc2)nc1C	none
O=C(Nc1ccc([N+](=O)[O-])cn1)c1ccc2c(c1)OCO2	SENP7 block 67.4
N#C/C(=N\Nc1ccc(Cl)cc1)C(=O)c1ccccc1	SENP8 block-2 45.5
CCOC(=O)c1c(NC(=O)/C=C/c2ccc3c(c2)OCO3)sc(C)c1CC	Platelet DG rel 53.6
CCN(CC)c1ccc(C2=NNC(=O)CC2C)cc1[N+](=O)[O-] (centres undefined)	Platelet DG rel 55.1
O=C(COC(=O)c1ccc(O)cc1)c1ccc2c(c1)OCCO2	SENP8 block-1 69.6, SENP6 inh 87.2, SENP7 block 57.1 (no result: Platelet DG rel)
COc1cc(/C=C2\SC(N3CCC(C)CC3)=NC2=O)ccc1O	SENP1 inh 63.0
N#CC(c1nc2ccccc2nc1N1CCCC1)S(=O)(=O)c1ccccc1 (centres undefined)	SENP8 block-1 72.5, SENP6 inh 74.4
COc1ccc2c(c1)OC/C(=C/c1cccs1)C2=O	SENP8 block-1 88.8, SENP6 inh 93.8, SENP7 block 96.1
COc1cc2c(C#N)c(N3CCN(c4ccccc4OC)CC3)nc(N)c2c(N)n1	none
O=[N+]([O-])c1cc(C=Nc2cccc3c(O)cccc23)ccc1Cl	SENP8 block-1 59.6, SENP6 inh 84.3 (no result: SENP1 inh, SENP8 block-2)
CCn1c(=O)cc(OCC(=O)NC(C)c2ccc3c(c2)OCCO3)c2ccccc21 (centres undefined)	none
Cc1ccc(CN2C(=O)CCC2C(=O)NCC2CCCO2)cc1 (centres undefined)	none
COc1ccc(S(=O)(=O)N2CCCC(C(=O)NCc3cccnc3)C2)cc1C (centres undefined)	none (no result: SENP8 block-1, Platelet DG rel, SENP6 inh, SENP7 block)
CC1(Cc2ccccc2C#N)C(=O)Nc2cc(-c3ccccc3Cl)ccc21 (centres undefined)	none (no result: SENP8 block-1, Platelet DG rel, SENP6 inh, SENP7 block)
Nc1ccc(Oc2ccc([N+](=O)[O-])cc2[N+](=O)[O-])cc1	none
COc1cc(/C=C/c2nc3ccccc3s2)cc(OC)c1O	none
O=C(Nc1cccc(Br)c1)c1ccc(OC2CSC2)cc1	SENP8 block-1 89.9, SENP6 inh 91.9, SENP7 block 96.4 (no result: SENP1 inh, SENP8 block-2)
N#C/C(=C(/O)c1ccco1)c1nc2ccccc2[nH]1	none
